Only some compounds are listed: those with a hit (about 2.3% of all), similar ones and a draw of the others.
NR2E3 ag-1 = agonists of human nuclear receptor NR2E3; inhibition of corepressor binding, % at 4.78 µM; Q9Y5X4; actives 0.12% (n = 320,000); GST-NR2E3/biotin-RetCOR TR-FRET, 1536-well;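 active = percent inhibition above the cutoff of mean plus 3 SD of all tested compounds, set per screening campaign, cut at about 20% in these data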
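Assay system: NR2E3–RetCOR corepressor complex. Quantity: 1.35 nM GST-NR2E3. Buffer or medium: pH 7.5 Tris-based buffer. Reagent: biotinylated RetCOR corepressor at 7 nM final. Schedule: 5 h at 4 °C. Detection: TR-FRET, emission read at 617 and 671 nm. Replicates: one well per compound, singlicate testing.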
NR2E3 ag-2 = activates human NR2E3 receptor; Q9Y5X4; CHO-S Gal4-NCOR/VP16-NR2E3 two-hybrid, luciferase; inhibition of corepressor binding, % at 3.98 µM; actives 0.35% (n = 360,000);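 active = inhibition above the mean of all tested compounds plus 3 SD, cut at about 70% in these data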;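 note: higher means lower luciferase signal from less NR2E3 corepressor binding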
CHT inh = inhibitors of human choline transporter CHT. Q9GZV3. CHT-expressing cells, membrane potential dye, choline response; active compounds read low. B-score at 10 µM. actives 0.86% (n = 310,000);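 active = B-score over 3 SD under the library average, and starting fluorescence ratio not unusually high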;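 note: choline stimulus applied at its EC90 after an EC20 pre-addition; B-score computed on integrated fluorescence ratio after choline addition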
CHT allo act = allosteric activators of human choline transporter CHT; Q9GZV3; AID 488977; B-score at 10 µM; CHT-expressing cells, membrane potential dye, choline EC20; active compounds read high; LV-AA mutant CHT in HEK293 cells; actives 0.49% (n = 310,000);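 active = initial fluorescence not abnormally high and integrated response B-score, plate-corrected, over 3 SD above library mean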
NR2F2 inh = blocks human COUP-TFII nuclear receptor; inhibition, % at 8.6 µM; AID 686940; HEK293T NGFI-A luciferase reporter, luminescence; P24468; actives 0.7% (n = 370,000);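 active = inhibition above a per-plate cutoff, mean inhibition of test wells between control levels plus 3 SD, cut at about 38% in these data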;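 note: cells cotransfected with COUP-TFII expression vector driving the NGFI-A reporter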
Target sequence (P24468 whole entry, looked up): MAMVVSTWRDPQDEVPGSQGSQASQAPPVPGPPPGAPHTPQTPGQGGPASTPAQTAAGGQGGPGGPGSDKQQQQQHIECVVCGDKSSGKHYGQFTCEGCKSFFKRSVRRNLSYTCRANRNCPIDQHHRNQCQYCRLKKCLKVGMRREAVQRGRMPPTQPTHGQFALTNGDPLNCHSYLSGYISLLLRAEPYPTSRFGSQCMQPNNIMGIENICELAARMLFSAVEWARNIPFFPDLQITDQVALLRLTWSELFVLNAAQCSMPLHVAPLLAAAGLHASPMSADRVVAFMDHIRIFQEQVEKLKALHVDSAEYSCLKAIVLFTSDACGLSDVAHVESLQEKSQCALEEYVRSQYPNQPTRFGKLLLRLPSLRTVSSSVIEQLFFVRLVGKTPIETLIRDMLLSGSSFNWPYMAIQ
GalR3 antag = human GalR3 antagonism; HEK293 GalR3-CNG cAMP membrane potential fluorescence; galR3 body fused to GalR1 C-terminus; inhibition, % at 3 µM; actives 0.44% (n = 360,000); AID 651719;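 active = inhibition above the screen-wide average plus 3 SD, cut at about 13% in these data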;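 note: forskolin and galanin both at EC90 stimulate the cells; cAMP rise reported by CNG channel membrane potential dye signal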
Target sequence (O60755 1-299 limits assumed): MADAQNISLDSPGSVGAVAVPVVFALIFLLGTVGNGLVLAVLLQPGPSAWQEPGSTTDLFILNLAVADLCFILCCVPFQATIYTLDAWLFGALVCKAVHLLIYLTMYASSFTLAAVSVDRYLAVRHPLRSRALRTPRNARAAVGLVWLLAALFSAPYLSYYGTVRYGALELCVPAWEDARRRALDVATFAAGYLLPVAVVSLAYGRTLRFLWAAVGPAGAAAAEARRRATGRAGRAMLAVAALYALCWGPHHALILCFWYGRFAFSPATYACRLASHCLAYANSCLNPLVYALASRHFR
NR2E3 ag confirm = NR2E3 agonism confirmed in two-hybrid assay. shares compounds with NR2E3 ag-2. CHO-S mammalian two-hybrid NR2E3-NCOR, luciferase luminescence. inhibition, % at 3.98 µM. actives 51% (n = 2,300);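 active = average inhibition above a cutoff equal to the mean inhibition of all tested compounds plus one SD, cut at about 70% in these data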
VP16 counter = GAL4-VP16 reporter inhibition in NR2E3 agonist counterscreen | inhibition, % at 3.98 µM | shares compounds with NR2E3 ag-2 | AID 624379 | CHO-S GAL4-VP16 luciferase reporter, luminescence | actives 29% (n = 2,300);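 active = mean inhibition above a cutoff equal to the average over all tested compounds plus one standard deviation, cut at about 70% in these data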;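 note: luciferase from a UAS reporter driven by GAL4-VP16 transactivation; higher means less reporter light so more repression of VP16 activity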
Numbers stand for hits; . = inactive; / = not tested or not shown.

SMILES	NR2E3 ag-1	NR2E3 ag-2	CHT inh	CHT allo act	NR2F2 inh	GalR3 antag	NR2E3 ag confirm	VP16 counter
CCN1Cc2nnn(Cc3ccc(C)cc3)c2-c2ccccc2S1(=O)=O	/	/	/	/	.	/	/	/
COc1cc(NS(=O)(=O)c2ccc(C)cc2)c2ncccc2c1	.	82	.	.	.	.	.	.
CC(=O)c1c(O)cc(O)c(C(C)=O)c1O	.	80	.	.	/	/	85	.
C=CCNC(=S)N/N=C(\C)c1ccccn1	.	84	.	.	.	.	.	.
S=C(NCc1ccc(Cl)cc1)OC1CCC12CCC(c1ccccc1)CC2 (stereo not given)	/	/	/	/	.	/	/	/
CCC[C@H]1[C@@H](OC(=O)N2CCN(c3ccccc3)CC2)CC[C@@]23CCCN2C(=O)CCC[C@@H]13	/	/	/	/	.	/	/	/
COc1ccccc1Sc1nc(-c2ccccn2)ncc1OC	.	78	.	.	.	.	.	.
O=C1COc2ccc(S(=O)(=O)CCC(=O)N3CCN(c4ccccc4)CC3)cc2N1	.	.	.	.	.	.	/	/
Cc1[nH]nc2c1C(c1ccsc1C)C(C#N)=C(N)O2 (stereo not given)	.	.	.	.	.	.	/	/
CCCCCCCCCCOC(=O)Cn1c(COc2ccccc2)[n+](C)c2ccccc21	.	.	.	.	.	.	/	/
O=S(=O)(c1ccccc1)N1CCN(c2ncnc3sc(-c4ccccc4)cc23)CC1	/	.	/	/	.	.	/	/
CCCCCCCCn1c(=O)c(C(=O)OC)c(N)c2ccccc21	.	.	.	.	.	.	85	.
COc1cnc(-c2ccccn2)nc1Sc1ccc(C)cc1	.	94	.	.	.	.	.	.
O=C(NCc1ccccn1)C1Nc2ccc(C(F)(F)F)cc2C2C=CCC12 (stereo not given)	.	97	.	.	.	.	.	.
Fc1ccc(COc2ccc3ccccc3c2CNc2nn[nH]n2)cc1	.	.	.	.	.	.	/	/
O=C(Nc1cccc(S(=O)(=O)Nc2ccc(Cl)cc2)c1)c1ccc(Cl)nc1	.	74	.	.	82	73	.	76
C=CCN1C(=O)[C@@H](CC(=O)NCc2cccc(C(F)(F)F)c2)[C@]2(C(=O)OC)CCCCC=C12	/	/	/	/	.	/	/	/
CC1=C2NC(N)=[N+](Cc3ccccc3)CC2n2c(=O)n(-c3ccccc3)c(=O)n2C1 (stereo not given)	/	/	/	/	.	/	/	/
Cc1ccc(S(=O)(=O)N(C)Cc2cc3cc(C)ccc3[nH]c2=O)cc1	.	.	.	.	.	.	/	/
CCCN1CCS(=O)(=O)N(Cc2cn(Cc3ccccc3)nn2)C(C(=O)OC)C1 (stereo not given)	/	/	/	/	.	/	/	/
CCc1ccc([C@@H]2CC=C(C(=O)O)[C@H](c3ccc(C(C)(C)C)cc3)N2S(=O)(=O)c2ccc(C)cc2)cc1	/	93	/	/	.	.	96	.
COC(=O)[C@H]1C[C@@]2(c3ccccc3)c3ccccc3N(S(=O)(=O)c3ccccc3)[C@H]2N1	/	/	/	/	.	/	/	/
Cc1ccc(C(=O)NCC(=O)OCc2nc3sc(C)c(C)c3c(=O)[nH]2)cc1	/	/	/	/	.	/	/	/
O=C(Cn1nnc(-c2ccc(N3CCOCC3)cc2)n1)c1cccc(F)c1	/	/	/	/	.	/	/	/
CN(C)CCCN(C(=O)c1ccc(S(=O)(=O)N(C)Cc2ccccc2)cc1)c1nc2c(F)cccc2s1	.	.	.	.	.	.	/	/
SMILES	NR2E3 ag-1	NR2E3 ag-2	CHT inh	CHT allo act	NR2F2 inh	GalR3 antag	NR2E3 ag confirm	VP16 counter
CCCn1c2ccccc2c2nnc(SCC(=O)Nc3cc(C)on3)nc21	.	.	.	.	.	.	/	/
CN(C)c1ccc(Sc2ccc3nc(N)nc(N)c3c2)cc1	/	76	/	/	.	.	.	.
COC(=O)[C@]12C[C@H](CC(=O)N3CCCC3)C(=O)N(Cc3cccc4ccccc34)C1=C[C@H](C1CCCC1)O[C@@H]2C	/	/	/	/	.	/	/	/
CCOC(=O)N1CCN(C(=O)C[C@H]2C[C@@]3(C(=O)OC)C(=C[C@H](C(C)C)O[C@@H]3C3CC3)N(CCc3ccc(OC)c(OC)c3)C2=O)CC1	/	/	/	/	.	/	/	/
Cc1coc2cc3oc(=O)c(CCC(=O)NC4CC4)c(C)c3cc12	.	70	.	.	.	.	85	.
CC(C)N=C(N)N=C(N)Nc1ccc(Cl)cc1	.	89.1	.	.	.	/	87.8	.
COc1ccc(CNCC(O)COc2cccc3c2OC(C)(C)C3)cc1 (stereo not given)	.	.	.	.	.	.	.	.
CCCCCCCCCS(=O)(=O)N/N=C/c1cccc([N+](=O)[O-])c1	.	.	.	.	.	.	.	.
O=S(c1cc(Cl)cc(Cl)c1O)c1cc(Cl)cc(Cl)c1O	/	84	/	/	.	.	99	78
Cc1ccc(S(=O)(=O)Nc2cccc3cccnc23)cc1	.	97	.	.	.	.	.	.
CCC1(OC(=O)CN(C)C)C(=O)OCc2c1cc1n(c2=O)Cc2cc3c(N)cccc3nc2-1 (stereo not given)	/	.	/	/	/	/	83.8	.
CCCc1cn(-c2ccc3c(c2)[C@@]2(CC(=O)N(C)C2c2ccccc2)C(=O)N3CC(C)C)nn1 (stereo not given in full)	/	/	/	/	.	/	/	/
Cc1cc(C(=O)COC(=O)c2ccc3c(c2)OCO3)c(C)n1Cc1cccs1	.	90	.	.	.	.	77	75
O=C(NNC(=O)c1ccccc1F)c1cccc(S(=O)(=O)N2CCc3ccccc32)c1	/	81.5	/	/	.	.	84.6	72.0
Cc1cccn2c(CNC3CCCc4ccccc43)c(C(=O)N3CCOCC3)nc12 (stereo not given)	.	.	.	.	.	.	/	/
COCCCNC(=O)C[C@@H]1C(=O)N2CCCC3=C2[C@@]1(C(=O)OC)CCCC3	/	/	/	/	.	/	/	/
Cc1cccc(CCNC(=O)c2ccc(Sc3ccccc3Cl)c([N+](=O)[O-])c2)c1	/	/	/	/	.	/	/	/
Cc1cc(C(=O)COC(=O)c2cc(O)c3ccccc3c2O)c(C)n1CC1CCCO1 (stereo not given)	/	.	/	/	/	/	/	/
COC(=O)[C@H]1C[C@@]2(N3CCCCC3)c3ccccc3N[C@H]2N1S(=O)(=O)c1ccc(C)cc1	/	/	/	/	.	/	/	/
CC1C(=O)C(C)C(c2ccc([N+](=O)[O-])cc2)NC1c1ccc([N+](=O)[O-])cc1 (stereo not given)	.	.	.	.	.	.	/	/
CCn1nc(C)cc1-c1nnc(SCC(=O)Nc2ccccc2)n1CCCOC	.	.	.	.	.	.	/	/
COCCCNc1nc(-c2ccc(Cl)cc2)nc2ccccc12	.	.	.	.	.	.	/	/
CCOC(=O)c1cccc(NC(=O)CN(C)S(=O)(=O)c2ccc(C)c(C)c2)c1	/	/	/	/	.	/	/	/
CC(=O)Nc1ccc2c(c1)C(=O)N(C)[C@H]1CC[C@H](CC(=O)NCc3ccc(F)cc3)O[C@@H]1CO2	/	/	/	/	.	/	/	/
O=[N+]([O-])c1ccc(N2CCN(C(=S)NCc3ccc(Cl)cc3)CC2)cc1	.	.	.	.	.	.	91	.
Cc1ccc([C@H]2C(C(=O)O)=CC[C@@H](c3cccs3)N2S(=O)(=O)c2ccc(C)cc2)cc1	/	.	/	/	.	.	/	/
COc1cccc(N2CCN(C(=O)CSc3nc4ncccc4[nH]3)CC2)c1	/	/	/	/	.	/	/	/
CCOC(=O)[C@]12CCCC=C1N(CCCOC)C(=O)[C@@H]2CC(=O)NCc1cccc(C(F)(F)F)c1	/	/	/	/	.	/	/	/
CC(=O)N1CCN(S(=O)(=O)c2cccc(C(=O)OCc3ccc(C(C)(C)C)cc3)c2)CC1	/	73	/	/	.	.	78	76

High-throughput results from PubChem BioAssay.
